Source: ChEMBL document CHEMBL3525926, “CYP2C9-mediated metabolic activation of losartan detected by a highly sensitive cell-based screening assay” (Drug Metab Dispos, 2011)

What was measured:
Type in all cases: ADME, cell-based
Settings in all cases: hepg2, 24 h
Cytochrome P450 2C9 [1] = target: T1, Cytochrome P450 2C9 (Homo sapiens, UniProt P11712); test: Metabolic activation assessed as CYP2C9 activation-induced cytotoxicity in human HepG2 cells transfected with human AdCYP2C9 at MOI 10 for 2 days in presence of siNrf2 at 50 to 200 uM after 24 hrs by WST-8 assay
Method in brief: (§1)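 HepG2 cells reverse-transfected with 10 nM siNrf2 at seeding (1.0×10^4 cells/well), incubated 24 h, then infected with CYP2C9-expressing adenovirus (AdGFP as control) at MOI 10 for 2 days in 5% FBS medium. Drugs added for 24 h. Viability read by WST-8 (absorbance 450 nm) or CellTiter-Glo ATP luminescence. Expressed as % of untreated cells; means ± S.D., n = 3; two-tailed t test versus AdGFP cells.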

Cytochrome P450 2C9 [2] = target: T1, Cytochrome P450 2C9; test: Metabolic activation assessed as CYP2C9 activation-induced cytotoxicity in human HepG2 cells transfected with human AdCYP2C9 at MOI 10 for 2 days in presence of siNrf2 at 25 to 100 uM after 24 hrs by WST-8 assay
Cytochrome P450 2C9 [3] = target: T1, Cytochrome P450 2C9; test: Metabolic activation assessed as CYP2C9 activation-induced cytotoxicity in human HepG2 cells transfected with human AdCYP2C9 at MOI 10 for 2 days in presence of siNrf2 at 25 to 75 uM after 24 hrs by WST-8 assay; method in brief: as §1
Cytochrome P450 2C9 [4] = target: T1, Cytochrome P450 2C9; test: Metabolic activation assessed as CYP2C9 activation-induced cytotoxicity in human HepG2 cells transfected with human AdCYP2C9 at MOI 10 for 2 days in presence of siNrf2 at 100 uM after 24 hrs by WST-8 assay; method in brief: as §1
Cytochrome P450 2C9 [5] = target: T1, Cytochrome P450 2C9; test: Metabolic activation assessed as CYP2C9 activation-induced cytotoxicity in human HepG2 cells transfected with human AdCYP2C9 at MOI 10 for 2 days in presence of siScramble at 25 to 100 uM after 24 hrs by ATP assay
Method in brief: (§2)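 HepG2 cells reverse-transfected with 10 nM scrambled control siRNA at seeding (1.0×10^4 cells/well), then after 24 h infected with CYP2C9-expressing adenovirus (AdGFP control) at MOI 10 for 2 days. Drugs added for 24 h. Viability by CellTiter-Glo ATP luminescence, as % of untreated cells; means ± S.D., n = 3; two-tailed t test versus AdGFP cells.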

Cytochrome P450 2C9 [6] = target: T1, Cytochrome P450 2C9; test: Metabolic activation assessed as CYP2C9 activation-induced cytotoxicity in human HepG2 cells transfected with human AdCYP2C9 at MOI 10 for 2 days in presence of siScramble at 50 to 200 uM after 24 hrs by ATP assay; method in brief: as §2
Cytochrome P450 2C9 [7] = target: T1, Cytochrome P450 2C9; test: Metabolic activation assessed as CYP2C9 activation-induced cytotoxicity in human HepG2 cells transfected with human AdCYP2C9 at MOI 10 for 2 days in presence of siNrf2 at 100 to 200 uM after 24 hrs by WST-8 assay; method in brief: as §1
Cytochrome P450 2C9 [8] = target: T1, Cytochrome P450 2C9; test: Metabolic activation assessed as CYP2C9 activation-induced cytotoxicity in human HepG2 cells transfected with human AdCYP2C9 at MOI 10 for 2 days in presence of siNrf2 at 50 to 200 uM after 24 hrs by ATP assay; method in brief: as §1

T1 sequence (P11712 whole entry): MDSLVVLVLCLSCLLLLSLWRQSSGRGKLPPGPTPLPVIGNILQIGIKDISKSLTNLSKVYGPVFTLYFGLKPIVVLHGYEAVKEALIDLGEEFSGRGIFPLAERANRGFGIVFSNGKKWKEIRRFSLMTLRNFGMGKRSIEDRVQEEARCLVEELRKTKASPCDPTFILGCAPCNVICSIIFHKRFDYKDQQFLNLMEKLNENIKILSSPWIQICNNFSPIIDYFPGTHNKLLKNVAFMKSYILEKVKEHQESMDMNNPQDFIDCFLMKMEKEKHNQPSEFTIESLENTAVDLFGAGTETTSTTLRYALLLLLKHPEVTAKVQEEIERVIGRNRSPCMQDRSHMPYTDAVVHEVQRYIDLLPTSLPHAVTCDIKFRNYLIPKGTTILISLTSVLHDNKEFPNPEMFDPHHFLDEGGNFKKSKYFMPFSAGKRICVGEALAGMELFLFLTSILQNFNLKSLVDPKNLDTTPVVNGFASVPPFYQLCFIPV

| SMILES | Activity (Cytochrome P450 2C9 [2]) | also measured |
| --- | --- | --- |
| CCCC(CCC)C(=O)O [VALPROIC ACID] |  | Activity (Cytochrome P450 2C9 [1]): Non-toxic |
| CCCCC1=NC2(CCCC2)C(=O)N1Cc1ccc(-c2ccccc2-c2nnn[nH]2)cc1 [IRBESARTAN] | Toxic |  |
| CCCCC(=O)N(Cc1ccc(-c2ccccc2-c2nnn[nH]2)cc1)[C@H](C(=O)O)C(C)C [VALSARTAN] | Toxic |  |
| CCCCc1nc(Cl)c(C(=O)O)n1Cc1ccc(-c2ccccc2-c2nn[nH]n2)cc1 [CARBOXYLIC ACID METABOLITE] | Non-toxic |  |
| CCCCc1nc(Cl)c(C=O)n1Cc1ccc(-c2ccccc2-c2nn[nH]n2)cc1 | Non-toxic |  |
| CC(C)C(=O)Nc1ccc([N+](=O)[O-])c(C(F)(F)F)c1 [FLUTAMIDE] |  | Activity (Cytochrome P450 2C9 [3]): Non-toxic |
| Cc1ccc(-c2nc3ccc(C)cn3c2CC(=O)N(C)C)cc1 [ZOLPIDEM] | Toxic |  |
| CCCCc1ncc(/C=C(\Cc2cccs2)C(=O)O)n1Cc1ccc(C(=O)O)cc1 [EPROSARTAN] | Toxic |  |
| CC(C)n1c(/C=C/C(O)CC(O)CC(=O)O)c(-c2ccc(F)cc2)c2ccccc21 (stereo not drawn) [FLUVASTATIN] |  | Activity (Cytochrome P450 2C9 [4]): Toxic; Activity (Cytochrome P450 2C9 [1]): Non-toxic |
| CCCCc1nc(Cl)c(CO)n1Cc1ccc(-c2ccccc2-c2nn[nH]n2)cc1 [LOSARTAN] | Toxic | Activity (Cytochrome P450 2C9 [5]): Non-toxic |
| CN(C/C=C/C#CC(C)(C)C)Cc1cccc2ccccc12 [TERBINAFINE] | Toxic | Activity (Cytochrome P450 2C9 [5]): Toxic |
| CCCc1nc2c(C)cc(-c3nc4ccccc4n3C)cc2n1Cc1ccc(-c2ccccc2C(=O)O)cc1 [TELMISARTAN] | Toxic |  |
| O=C(O)COc1ccc(C(=O)c2cccs2)c(Cl)c1Cl [TICRYNAFEN] |  | Activity (Cytochrome P450 2C9 [6]): Non-toxic; Activity (Cytochrome P450 2C9 [7]): Toxic; Activity (Cytochrome P450 2C9 [8]): Toxic |
